Screening data (PubChem)
PGE2 EP2 inh – human EP2 receptor antagonists, primary screen, TR-FRET cAMP, C6 glioma cells. Prostaglandin E2 receptor EP2 subtype (Homo sapiens), P43116. C6 glioma cells expressing human EP2; cells stimulated with saturating PGE2. inhibition, % at 25 µM. actives 0.52% (n = 260,000);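 active = percent inhibition above 40 after rounding to a whole number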;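 note: rat C6 glioma host cells with rolipram phosphodiesterase inhibitor present; the protocol text gives 20 µM as final concentration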
Target sequence (P43116 whole entry, looked up): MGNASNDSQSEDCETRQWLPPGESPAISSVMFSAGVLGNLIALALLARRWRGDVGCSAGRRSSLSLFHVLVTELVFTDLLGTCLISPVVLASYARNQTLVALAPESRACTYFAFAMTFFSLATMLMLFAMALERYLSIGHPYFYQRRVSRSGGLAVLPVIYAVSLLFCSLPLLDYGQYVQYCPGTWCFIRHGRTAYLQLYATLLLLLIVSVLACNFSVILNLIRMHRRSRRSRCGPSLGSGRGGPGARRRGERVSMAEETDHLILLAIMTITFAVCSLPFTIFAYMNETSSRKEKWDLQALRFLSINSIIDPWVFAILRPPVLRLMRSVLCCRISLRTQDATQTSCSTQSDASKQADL
T cell modulator – modulators of CD8 T cell-vesicle binding, primary screen, mouse 2C CD8+ T cells, flow cytometry; 2C CD8+ T cell-vesicle binding; active compounds read low; response (vesicle binding), % at 7 µM; actives 0.068% (n = 330,000);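 active = response, share of CD8 T cells binding vesicles, and their 90th percentile fluorescence all below set limits, cut at about 80% in these data, passing the limit was not always enough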;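 note: values below 100% mean blocked vesicle binding to the CD8+ T cells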
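material = purified 2C TCR transgenic mouse naive CD8+ T cells | controls = Unloaded micro-vesicles (low), QL9 vesicles with 0.7% DMSO (high) | detection = cytometric PE anti-B7-1 and Alexa647 anti-CD8 signals after 1% paraformaldehyde fixation | incubation = binding step 1.5 h, 37 °C, antibody labelling 20 min, ice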
MC4R antagonist – MC4R antagonists of cAMP signaling, primary screen, cell-based, TR-FRET, antagonist arm of biased-ligand search; MC4R-expressing cells, MTII-stimulated cAMP, LANCE TR-FRET; inhibition, % at 6.5 µM; actives 0.48% (n = 360,000); AID 540295, 2011;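 active = inhibition above its plate's cutoff, the mean of tested wells on that plate plus 3 SD, cut at about 29% in these data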
Target sequence (P32245 whole entry, looked up): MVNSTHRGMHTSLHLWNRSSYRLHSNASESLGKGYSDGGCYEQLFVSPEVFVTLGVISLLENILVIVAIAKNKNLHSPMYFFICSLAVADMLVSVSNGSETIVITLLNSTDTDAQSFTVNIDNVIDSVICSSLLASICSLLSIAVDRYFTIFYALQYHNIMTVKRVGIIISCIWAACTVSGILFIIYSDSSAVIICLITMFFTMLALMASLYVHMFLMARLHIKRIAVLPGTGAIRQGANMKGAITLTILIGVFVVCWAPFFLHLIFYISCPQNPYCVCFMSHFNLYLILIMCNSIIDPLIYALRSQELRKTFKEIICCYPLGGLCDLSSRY
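material = U2OS cells stably expressing human melanocortin 4 receptor (MC4R) | also added = Melanotan II challenge | dosing = single nominal compound dose of 6.5 µM | detection = TR-FRET with Eu-cAMP and labeled anti-cAMP, 671 nm | replication = singlicate | timing = compound 30 min, challenge 1 h, detection 1 h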
EP2 modulator – EP2 receptor modulators, cAMP readout, primary screen, cell-based, HTRF cAMP, PGE2 stimulation; Prostaglandin E2 receptor EP2 subtype (Homo sapiens), P43116; EP2-expressing cells, cAMP HTRF FRET, PGE2 co-stimulation; induction, % at 25 µM; actives 0.83% (n = 260,000); AID 940, 2007;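 active = compounds whose cAMP rise, as percent of the full-agonist control response, exceeds 60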;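 note: rat C6 glioma line stably carrying human EP2 under a CMV promoter; the protocol text gives 20 µM as final concentration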
Exocytosis inh – LAMP-1 surface exposure blockers, TALL-104 cells – cell-based, flow cytometry, MLPCN library, primary screen | TALL-104 LAMP-1 surface exposure; cells stimulated with thapsigargin and PMA | inhibition, % at 10 µM | actives 0.66% (n = 360,000);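 active = inhibition above about 55%, limit read from the data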
MC4R barr agon – MC4R agonists recruiting beta-arrestin, primary screen, cell-based, luminescence, agonist arm of biased-ligand search; Melanocortin receptor 4 (Homo sapiens), P32245; U2OS MC4R beta-arrestin complementation; percent of melanotan II response, DMSO zero; activation, % at 8.9 µM; actives 0.98% (n = 360,000); AID 540308, 2011;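 active = activation above a per-plate cutoff, the mean activation of sample wells on that plate plus 3 SD, cut at about 8% in these data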
Large screens that a line does not name were inactive; ! = not confirmed by another sample. A selection: hits, their analogues and other compounds. The true share with any hit is near 2.6%.

CC(C)(C)N(Cc1ccccc1)C(=O)CSc1nc2ccccc2c(=O)[nH]1	none
Cc1cccc(C)c1-n1nnnc1SCSc1nnnn1-c1c(C)cccc1C	MC4R barr agon 8.7 (no result: T cell modulator)
COc1cccc(N=Cc2nc(-c3ccccc3)oc2OC(C)=O)c1	Exocytosis inh 64
O=C(O)COc1ccc(/C=C/C(=O)c2ccc3ccccc3c2)cc1	none (no result: PGE2 EP2 inh, EP2 modulator)
NC(=O)CSc1nc2scc(-c3ccc(Cl)cc3)c2c(=O)n1Cc1ccccc1	MC4R barr agon 8.7
Cc1ccc(NC(=O)c2ccccc2NS(=O)(=O)c2ccc(Cl)s2)cc1	none
COc1ccc(C(C(=O)NC2CCCCC2)N(C(=O)CCl)c2ccc(Cl)cc2)cc1 (configuration not stated)	MC4R barr agon 13.2
O=c1c2ccccc2c2ccccc2c(=O)n1-c1cc2c3ccccc3ccc2c2ccccc12	PGE2 EP2 inh 49 (no result: T cell modulator, MC4R antagonist, Exocytosis inh, MC4R barr agon)
C/C(Cl)=C\CSc1nc2c(c(=O)[nH]c(=O)n2C)n1Cc1cccc(C)c1	EP2 modulator 86 (no result: T cell modulator, MC4R antagonist, Exocytosis inh, MC4R barr agon)
COC(=O)C1=C(C)N(Cc2ccccc2)C(=NCc2ccccc2)N[C@H]1c1cccc(C(F)(F)F)c1	MC4R barr agon 16 (no result: PGE2 EP2 inh, EP2 modulator)
C=CCSC1=N/C(=C\c2ccc3c(c2)OCO3)C(=O)S1	none
O=c1[nH]c2ccc(Cl)cc2c(-c2ccccc2)c1[N+](=O)[O-]	MC4R barr agon 9.3
CC1=C(C(=O)Nc2ccccc2)C(c2ccc(C)cc2)N=C(Nc2nc3ccccc3o2)N1 (configuration not stated)	MC4R barr agon 9.9
CC(=O)[C@H]1CCC2C3CC=C4C[C@@H](OS(=O)(=O)O)CC[C@]4(C)C3CC[C@@]21C (some centres not stated)	none (no result: T cell modulator, MC4R antagonist, Exocytosis inh, MC4R barr agon)
O=C(CCN1CCCCC1)c1ccc2c(c1)OCCO2	none
O=C1CC(c2ccco2)CC(O)=C1C=NCCN1CCN(C(=S)Nc2ccccc2)CC1 (configuration not stated)	none
COC(=O)[C@]1(C)N[C@H](CN(C)C(=O)C2CCCCC2)[C@@H]2C(=O)N(C)C(=O)[C@@H]21	none (no result: PGE2 EP2 inh, EP2 modulator)
Cc1ccc(C(=O)NCC(=O)OCC(=O)c2cc(C)n(Cc3ccco3)c2C)cc1	none
CCOC(=O)Cn1c(=O)oc2cc(S(=O)(=O)N3CCCc4ccccc43)ccc21	MC4R antagonist 30
O=C(NCC(c1cccs1)N1CCOCC1)c1ccc(Cl)c(S(=O)(=O)N2CCOCC2)c1 (configuration not stated)	none
O=C1CCCC/C=C\C[C@H](CC(=O)N(CCO)Cc2ccccc2)C(=O)N[C@@H](c2ccccc2)CO1	T cell modulator 61.9 (no result: PGE2 EP2 inh, EP2 modulator)
FC(F)(F)c1cccc(NC(=S)N2CCN(c3cccc(C(F)(F)F)c3)CC2)c1	MC4R barr agon 9.2
Cc1cc2c(c(=O)n1CC1CCCO1)C(c1ccc3c(c1)OCO3)C(C#N)=C(N)O2 (configuration not stated)	none
COc1ccc(/C(O)=C2/C(=O)C(=O)NC2c2ccc(F)cc2)cc1OC (configuration not stated)	EP2 modulator 70 (no result: T cell modulator, MC4R antagonist, Exocytosis inh, MC4R barr agon)
O=C1CCc2cc(S(=O)(=O)NC3C4CCCCC43)ccc2N1 (configuration not stated)	none (no result: T cell modulator, MC4R antagonist, Exocytosis inh, MC4R barr agon)
Cc1cc(SCC(=O)c2ccc(Br)cc2)cc(C)[o+]1	PGE2 EP2 inh 48 (no result: T cell modulator, MC4R antagonist, Exocytosis inh, MC4R barr agon)
CC(C)(C)c1ccc(OCCC(=O)Nc2ccc(N3CCOCC3)cc2N2CCOCC2)cc1	MC4R barr agon 8.6 (no result: PGE2 EP2 inh, EP2 modulator)
O=C(NCc1cccnc1)/C(=C\c1ccc(-c2ccc(Cl)c(Cl)c2)o1)S(=O)(=O)c1ccccc1	Exocytosis inh 100.7
CC(CC(=O)N(C)C1CCCCC1)S(=O)(=O)c1ccc2c(c1)NC(=O)CO2 (configuration not stated)	none (no result: PGE2 EP2 inh, EP2 modulator)
O=C(CSc1nc2[nH]c(=O)cc(O)c2s1)Nc1ccc(Br)cc1	none (no result: PGE2 EP2 inh, EP2 modulator)
CC(CCC(=O)O)(c1cc(Br)c(O)c(Br)c1)c1cc(Br)c(O)c(Br)c1	PGE2 EP2 inh 40 (no result: T cell modulator, MC4R antagonist, Exocytosis inh, MC4R barr agon)
CCOc1ccc(OCC(=O)Nc2ccccc2N2CCCC2)cc1	none (no result: PGE2 EP2 inh, EP2 modulator)
Brc1ccc(-c2nc3ccccc3s2)s1	PGE2 EP2 inh 124
CC(OC(=O)c1ccco1)C(=O)NC1CCCCC1 (configuration not stated)	none
COc1ccc(OCC(=O)Nc2ccc(N3CCCC3)c(Cl)c2)cc1	none (no result: T cell modulator, MC4R antagonist, Exocytosis inh, MC4R barr agon)
CC1CCCC(C)N1CCNC(=O)CCc1nnc2n(Cc3ccccc3)c(=O)c3ccccc3n12 (configuration not stated)	T cell modulator 0.0 (no result: PGE2 EP2 inh, EP2 modulator)
Cc1ccc(-n2ncc3c(N4CCCC(C)C4)ncnc32)c(C)c1 (configuration not stated)	T cell modulator 43
CC(=O)c1ccc(NC(=O)Nc2ccc3c(c2)N(C)C(=O)CS3)cc1	PGE2 EP2 inh 79
CCC(=O)OCN1C(=O)C=CC1=O	PGE2 EP2 inh 82 (no result: T cell modulator, MC4R antagonist, Exocytosis inh, MC4R barr agon)
Cc1cccc(Cn2c(SCC(O)CCl)nc3c2c(=O)[nH]c(=O)n3C)c1 (configuration not stated)	none (no result: T cell modulator, MC4R antagonist, Exocytosis inh, MC4R barr agon)
COC1=C(Br)C(=O)c2ncccc2C1=O	Exocytosis inh 107.1 (no result: PGE2 EP2 inh, T cell modulator, EP2 modulator)
CC(C)CC(=O)Nc1ccc2oc(-c3cccnc3)nc2c1	none
COc1ccc(CNC(=O)/C=C/c2cc3c(cc2Br)OCO3)cc1	MC4R barr agon 8.5
COc1cc(NS(=O)(=O)c2ccc(C)cc2)ccc1-n1cnnn1	PGE2 EP2 inh 152.5
CSC(=[SH+])[N-]N=C(c1ccccn1)c1ccccn1.[Cu][Br]	PGE2 EP2 inh 107.9 (no result: T cell modulator, MC4R antagonist, Exocytosis inh, MC4R barr agon)
COC(=O)c1cc2c(n1S(=O)(=O)c1ccc(C)cc1)C(=O)C(=O)c1[nH]cc(C(=O)OCc3ccccc3)c1-2	MC4R barr agon 37.4 (no result: PGE2 EP2 inh, T cell modulator, EP2 modulator)
O=S(=O)(O)[C@@H](CO)c1ccccc1 (tested in a mixture with another compound)	PGE2 EP2 inh 49 (no result: T cell modulator, MC4R antagonist, Exocytosis inh, MC4R barr agon)
Cc1[nH]nc2c1C(c1ccc(-c3ccccc3C#N)o1)C(C#N)=C(N)O2 (configuration not stated)	PGE2 EP2 inh 63.2
CC1(C(=O)N(c2ccccc2)C(C(=O)NC2CCCC2)c2ccccn2)CC(=O)N=C2C=CC=CN21 (configuration not stated)	none
CCN(CC(O)c1cccc(O)c1)C(=O)C12CC3CC(CC(C3)C1)C2 (configuration not stated)	none (no result: PGE2 EP2 inh, EP2 modulator)
Cc1cc(C(=O)c2ccc3ccccc3c2)c(C)o1	Exocytosis inh 73 (no result: PGE2 EP2 inh, EP2 modulator)
CN1[C@@H]2CC[C@H]1CC(OC(c1ccccc1)c1ccccc1)C2 (some centres not stated)	PGE2 EP2 inh 57.5 (no result: T cell modulator, MC4R antagonist, Exocytosis inh, MC4R barr agon)
CCC(C)[C@H](N)c1nnc(SCC(=O)c2ccc(Cl)cc2)o1 (some centres not stated)	none
O=C1C(=O)c2cccnc2-c2ncccc21	Exocytosis inh 105.1 (no result: PGE2 EP2 inh, T cell modulator, MC4R antagonist, EP2 modulator, MC4R barr agon)
O=C1OCCC/C1=C\c1ccc2c(c1)OCO2	EP2 modulator 82
COc1ccc2[nH]c(=O)c(CN(Cc3cccs3)S(=O)(=O)c3ccc(C(C)=O)cc3)cc2c1	PGE2 EP2 inh 66.3 (no result: T cell modulator, MC4R antagonist, Exocytosis inh, MC4R barr agon)
CC1(C)CC[C@]2(CO)[C@@H](O)C[C@]3(C)C(=CCC4[C@@]5(C)CC[C@H](O)C(C)(C)C5CC[C@]43C)[C@@H]2C1 (some centres not stated)	PGE2 EP2 inh 53 (no result: MC4R antagonist, EP2 modulator, Exocytosis inh, MC4R barr agon)
